# Most compounds without a hit are left out; they make up all but 9.2% or so of the library.
# Dynein cargo inh – inhibitors of GR-EGFP nuclear translocation, primary screen, dynein cargo transport inhibitor project, imaging, high-content, 3617.4 mouse cells; AID 1381, 2008; z-score, hits read low; test concentration mostly 20 µM; stimulated with dexamethasone, 1 µM; active compounds read low; 0.47% of 220,000 active;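 active = plate z-score of nuclear minus cytoplasmic receptor signal below a set negative limit, without overly bright fluorescence or cell loss, cut at about -3.5 in these data, passing the limit was not always enough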;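 also: z-score of nuclear minus cytoplasmic ring GR-EGFP intensity difference per well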
#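 Also added – dexamethasone, 1.0 µM final · Buffer or medium – tet-free, stripped-serum medium · Schedule – induction 48 h, compound 1 h, agonist 30 min · Detection – formaldehyde fixation, Hoechst nuclear stain, 10x automated fluorescence imaging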
# Autophagy mod – autophagy modulators in MEF cells, primary screen, imaging, high-content, MEF GFP-LC3; AID 463193, 2010; MEF GFP-LC3 puncta imaging; test concentration mostly 10 µM; calls only at 10 µM (by protocol); 0.98% of 190,000 active;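 active = percentage of spot-positive cells more than 3 SD above its plate mean, without a fluorescence outlier flag or 80% toxicity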;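 also: spot-positive cell cutoff set from DMSO-treated cells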
# HCT116 PTEN-null – growth suppression of PTEN-null HCT116, primary screen, cell-based, CellTiter-Glo | viability, % at 10 µM | 1.2% of 140,000 active | AID 827, 2007 | HCT116 PTEN-null viability, 60 h; active compounds read low;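 active = viability at or below a set limit, 4 SD under the median of all tested compounds, cut at about 3.7% in these data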;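 also: PTEN knockout HCT116 line with beta catenin targeted HCT116 as companion control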
# bCat KO growth – primary screen for growth suppressors in beta-catenin knockout HCT116 cells (colon tumor, human). HCT116 beta-catenin knockout viability, CellTiter-Glo, 60 h; active compounds read low. viability, % at 10 µM. 1.5% of 140,000 active. AID 818, 2007;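 active = viability at or under a set limit, the compound median less 4 SD, cut at about 6% in these data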;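 also: 0% = Hyamine 1622 control at 20 µM and 100% = untreated cell control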
# L major viab – Leishmania major promastigote growth inhibition, primary screen; 9% of 200,000 active; AID 1063, 2008; inhibition, % at 10 µM; Leishmania major promastigotes, resazurin fluorescence viability; in the data active = inhibition above about 50%;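 also: promastigotes grown with compound for 44 hours at 28 °C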
# The depositor's hits bear a star; i = inactive; / = no result given; + = active, no number.
SMILES,Dynein cargo inh,Autophagy mod,HCT116 PTEN-null,bCat KO growth,L major viab
Cn1c(=O)c2c(SCc3ccccn3)nc(CC(C)(C)C)nc2n(C)c1=O,-0.053,i,75,85,25
CC(=O)OC1CCC2(C)C(COc3ccc4ccc(=O)oc4c3)C(C)(O)CCC2C1(C)C (centres undefined),0.55,i,67,67,99*
CC1=C(C(=O)N2CCOCC2)C(c2ccc(C)cc2)NC(=S)N1 (centres undefined),0.071,i,104,94,-6
CCOc1cc(NC(=S)Nc2ccccc2)c(OCC)cc1NC(=O)c1ccc(OC)cc1,0.016,i,99,106,96*
CC(C)CC(=O)Nc1ccc(C(=O)CN2CCC(C)CC2)cc1,-0.44,i,/,/,-5
COc1ccc(N2CCN(C(c3cccc(OC)c3OC)c3nnnn3C3CCCC3)CC2)cc1 (centres undefined),-0.58,i,74,74,72*
O=C(NCCc1ccccc1)C1CC(c2ccccc2O)=NO1 (centres undefined),0.38,i,99,98,-7
Cc1ccc(C(=O)NC(NCc2ccco2)C(Cl)(Cl)Cl)cc1 (centres undefined),-0.55,i,88,89,60*
S=C(Nc1ccc(Br)cc1)NC1CCCCC1,-0.07,i,53,56,16
COc1ccc(C2CC(c3cccc(C)c3)n3nc(N)nc3N2)cc1 (centres undefined),1.2,i,96,98,86*
COc1cccc(CN2CCN(Cc3cccn3-c3cccnc3)CC2CCO)c1 (centres undefined),-0.8,i,/,/,-3
COc1ccc(OC)c(S(=O)(=O)N(C)CC(=O)Nc2ccccc2OC)c1,-0.23,i,98,99,0
CCOc1ccc2nc(NC3=NC(c4ccc(OC)cc4)CC(=O)N3)nc(C)c2c1 (centres undefined),-0.47,i,1.8*,1.4*,15
CCOc1ccc(CCNC(=O)COC(=O)c2cccnc2OCC)cc1OCC,-1.1,i,101,101,13
CCOC(=O)C1(Cc2ccccc2)CCN(CC2CC=CCC2)CC1 (centres undefined),-0.91,i,/,/,80*
Cc1cccc2cc(CN(CC3CCCO3)C(c3nnnn3Cc3ccco3)C(C)C)c(=O)[nH]c12 (centres undefined),-0.69,i,40,42,50*
Cc1ccc(C(=O)N/N=C2\CCCc3ccccc32)c(C)c1,0.58,i,/,/,16
CNC1(C(N)=O)CCNCC1,-0.63,/,/,/,/
O=C1c2ccccc2C(=O)N1c1ccc(Cc2ccncc2)cc1,-0.27,/,/,/,/
CCOc1cc(CNCCCN2CCOCC2)cc(Br)c1OCC(=O)Nc1cccc(C(F)(F)F)c1,-0.25,i,1.5*,1.9*,101*
O=C(N/N=C/c1cccnc1)C1CC1(c1ccccc1)c1ccccc1 (centres undefined),-0.24,i,/,/,13
CC(C)N1CCN(Cc2ccc3c(c2)Cc2ccccc2-3)CC1CCO (centres undefined),-0.83,i,/,/,85*
CC1CN(C(=O)c2cc3cc([N+](=O)[O-])ccc3s2)CC(C)O1 (centres undefined),-1.2,i,/,/,-4
O=S(=O)(Nc1cccc(-c2cn3cccnc3n2)c1)c1ccccc1,0.86,i,99,94,88*
O=C(OCc1nc2ccc(Cl)cc2n1CCO)c1ccc(O)cc1,2,i,94,89,54*
SMILES,Dynein cargo inh,Autophagy mod,HCT116 PTEN-null,bCat KO growth,L major viab
CCOC(=O)C1CCN(c2ccc(C(N)=O)cc2[N+](=O)[O-])CC1,-0.21,i,97,91,-7
O=C1COc2ccc(C(=O)c3ccccc3C(=O)NCc3ccccc3)cc2N1,0.35,i,94,90,0
CCOC(=O)CSc1nc2ccccc2c(=O)n1CCC(=O)NCCc1ccc(OC)c(OC)c1,-0.97,i,3.2*,3.2*,-6
CC(C)=N/N=c1\scc(C)n1Cc1ccco1,-1.4,i,/,/,-5
Cc1ccc(NC(=O)COC(=O)c2ccc([N+](=O)[O-])o2)cc1S(=O)(=O)N1CCCCCC1,-1.7,i,/,/,-3
COc1ccc(OC)c(S(=O)(=O)N2CCC(C(=O)Nc3cccc(C)c3)CC2)c1,0.24,i,77,64,100*
CCN(CC)S(=O)(=O)c1cccc(-c2n[nH]c(=S)n2CC(C)C)c1,-0.31,i,/,/,0
COc1cccc(OCCCCCCN2CCOCC2)c1,-0.62,i,97,78,100*
C/C(=N\NC(=O)C(N)=O)c1ccc(O)cc1O,1.5,i,/,/,12
Cc1onc(-c2ccccc2)c1NC(=O)Nc1ccc(OC(F)F)cc1,-0.97,/,/,/,/
O=C(O)CCc1nn2c3ccccc3n(Cc3ccccc3)c2nc1=O,1.2,i,/,/,-2
O=C(CC(=O)Nc1ccccn1)Nc1ccccn1,-0.32,i,97,92,-3
CCOC(=O)N/N=C\C=C\c1ccc2c(c1)OCO2,0.97,i,107,104,-2
CCn1nnnc1SCC(=O)Nc1nc(-c2cccs2)cs1,-1,i,82,93,55*
CCCCN(C)Cc1c(C)[nH]c2c(Cl)cccc2c1=O,-0.87,i,90,87,100*
CCOC(=O)N1CCC(N2CCN(S(=O)(=O)c3ccc(OC)cc3)CC2)CC1,-0.61,i,/,/,-4
CCC(Oc1cc(Cl)ccc1Cl)C(=O)NN1C(=O)C2C3CCC(C3=C(C)C)C2C1=O (centres undefined),0.89,i,59,70,98*
COc1ccc(CCn2c(-c3cc([N+](=O)[O-])cc([N+](=O)[O-])c3)nc3nc4ccccc4nc32)cc1,1.4,i,83,85,89*
Cc1ccc(C(=O)Nc2ccc(Cc3ccncc3)cc2)cc1[N+](=O)[O-],-0.75,i,70,55,22
CCOC(=O)c1c(C)nc2c(c(SC)nn2-c2ccccc2)c1N,0.62,i,86,96,3
CC(=O)c1cc(CN2CCN(Cc3ccccc3)C(CCO)C2)cs1 (centres undefined),-0.74,i,/,/,65*
CN(C(=O)COC(=O)/C=C/c1ccccc1[N+](=O)[O-])c1ccccc1,-0.62,i,/,/,3
Cc1ccc2nsnc2c1S(=O)(=O)NCCc1c(C)[nH]c2ccc(F)cc12,1.5,i,57,68,98*
COC(=O)CN(c1ccccc1)S(=O)(=O)c1cc(Br)ccc1OC,1.5,i,/,/,10
CCCCn1c(SCC(=O)NCc2ccco2)nc2c(sc3ccccc32)c1=O,-1.3,i,88,95,11
CC(C)OC(=O)/C(=C\c1cccnc1)NC(=O)c1ccccc1,-0.35,+,/,/,-1
N#Cc1nc(COc2ccc(-c3ccccc3)cc2)oc1NCCCN1CCOCC1,0.11,i,33,25,64*
Brc1ccccc1/C=N/Nc1ccc2ccccc2n1,0.098,i,51,54,41

# High-throughput results: PubChem, several laboratories
